Data published in ChEMBL document CHEMBL1126304 (J Med Chem, 1992).
Calls of active or inactive are those of the source. No cut-off for these calls is given here.

Key:
[1] = molecular target: Histamine H2 receptor (Cavia porcellus) (UniProt P47747); experiment: Histamine H2 receptor agonistic activity in guinea pig right atrium; format: functional, tissue-based; conditions: Cardiac atrium
Histamine H2 receptor = Histamine H2 receptor (Cavia porcellus, UniProt P47747); experiment: Compound is evaluated for histamine H2 receptor agonistic activity in guinea pig cerebral cortex using [3H]tiotidine as radioligand; format: functional, tissue-based
Histamine H2 receptor, sequence (P47747 whole entry): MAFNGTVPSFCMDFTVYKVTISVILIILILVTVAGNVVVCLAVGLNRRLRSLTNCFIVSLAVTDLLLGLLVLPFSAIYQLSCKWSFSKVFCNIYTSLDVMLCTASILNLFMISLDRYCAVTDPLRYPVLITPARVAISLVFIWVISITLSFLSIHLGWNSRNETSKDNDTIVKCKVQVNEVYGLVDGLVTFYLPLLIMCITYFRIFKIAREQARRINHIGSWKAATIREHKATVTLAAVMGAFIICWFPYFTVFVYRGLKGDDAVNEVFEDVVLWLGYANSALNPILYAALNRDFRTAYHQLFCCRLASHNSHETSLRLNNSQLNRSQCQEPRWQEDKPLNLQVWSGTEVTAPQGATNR
Summary of the method: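 H2-receptor binding measured on guinea pig cerebral cortex preparations by displacement of [3H]tiotidine. Displacement curves were fitted by nonlinear regression.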

[2] = molecular target: Histamine H2 receptor (Cavia porcellus) (UniProt P47747); experiment: Intrinsic activity against histamine H2 receptor; format: functional
Cavia porcellus = species: Cavia porcellus; experiment: In vitro activity against gastric secretion in isolated guinea pig stomach; format: functional
Felis catus [3] = experiment: In vivo activity against gastric secretion in conscious cat; format: functional, Stomach
Felis catus [4] = experiment: In vivo activity against gastric secretion in conscious cat; not active; format: functional, organism-based; conditions: Stomach

Histamine H2 receptor (Cavia porcellus), sequence (P47747 whole entry): as above

SMILES | pD2 [1] | Kd (Histamine H2 receptor) [µM] | Intrinsic activity [2] | other results
CN(C)CCCSC(=N)N | 5.67 | 26.3 | 1.06 | 
N=C(N)NCCCc1c[nH]cn1 | 4.7 |  |  | 
N=C(NCCCc1c[nH]cn1)NCCC(c1ccc(F)cc1)c1ccccn1 (stereo not drawn) | 8 |  |  | 
NCCc1csc(N)n1 | 4.6 | 110 | 0.94 | 
CNCCc1cnc(N)s1 |  |  |  | pD2 (Cavia porcellus): 6.02; pD2 (Felis catus [3]): 6.52
CN(C)CCc1cnc(N(C)C)s1 |  |  |  | pD2 (Felis catus [4]): inactive
Cc1nc(C)c(CCN)s1 | 3.78 | 174 | 0.97 | 
NCCc1cnc(N)s1 | 5.51 | 15.1 | 1 | pD2 (Felis catus [3]): 6.1
Cc1ncsc1CCN | 4.67 | 355 | 0.96 | 
N=C(NCCCc1c[nH]cn1)NCCC(c1ccccc1)c1ccccc1 | 7.7 |  |  | 
CNc1ncc(CCN(C)C)s1 |  |  |  | pD2 (Felis catus [4]): inactive
NCCc1c[nH]cn1 |  |  | 1 | 
CN(C)CCc1cnc(N)s1 |  |  |  | pD2 (Cavia porcellus): 5.81; pD2 (Felis catus [3]): 6.3
Cc1nc(N)sc1CCN |  | 5.01 | 0.95 | 
